Dynein transport – blocks dynein driven cargo transport along microtubules. hit rate 0.47% among 220,000. z-score, hits read low. 3617.4 mouse cells, GR-EGFP nuclear translocation imaging; test concentration mostly 20 µM; stimulated with dexamethasone, 1 µM; stronger effect = lower value;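 active means plate z-score of nuclear minus cytoplasmic receptor signal below a set negative limit, without overly bright fluorescence or cell loss, cut at about -3.5 in these data, passing the limit was not always enough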;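 further: z-score of nuclear minus cytoplasmic ring GR-EGFP intensity difference per well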
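Also added: dexamethasone, 1.0 µM final. Medium: tet-free, stripped-serum medium. Detection: fixed, Hoechst-stained cells imaged at 10x for EGFP. Read-out: nuclear-to-cytoplasmic GR-EGFP distribution per well. Times: induction 48 h, compound 1 h, agonist 30 min.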
PTEN del growth – growth suppressors of cells with PTEN tumor suppressor deletion | HCT116 PTEN-null viability, CellTiter-Glo, 60 h; stronger effect = lower value | viability, % at 10 µM | hit rate 1.2% among 140,000;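 active means viability at or below a set limit, 4 SD under the median of all tested compounds, cut at about 3.7% in these data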;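 further: PTEN knockout HCT116 line with beta catenin targeted HCT116 as companion control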
HCT116 bCat-KO – beta-catenin-lacking colon tumor cell growth suppression; HCT116 beta-catenin knockout viability, CellTiter-Glo, 60 h; stronger effect = lower value; viability, % at 10 µM; hit rate 1.5% among 140,000;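 active means viability at or under a set limit, the compound median less 4 SD, cut at about 6% in these data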;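 further: 0% = Hyamine 1622 control at 20 µM and 100% = untreated cell control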
Lmaj promast – Leishmania major promastigote growth inhibition; hit rate 9% among 200,000; inhibition, % at 10 µM; Leishmania major promastigotes, resazurin fluorescence viability; in the data active means inhibition above about 50%;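 further: promastigotes grown with compound for 44 hours at 28 °C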
Autophagy HCS – autophagy modulation, high-content screen; calls only at 10 µM (by protocol); MEF GFP-LC3 puncta imaging; test concentration mostly 10 µM; hit rate 0.98% among 190,000;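 active means percentage of spot-positive cells more than 3 SD above its plate mean, without a fluorescence outlier flag or 80% toxicity; inconclusive means no clear call, values can overlap the other calls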;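 further: spot-positive cell cutoff set from DMSO-treated cells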
L major 1uM – L. major promastigote growth inhibition, 1 uM repeat. shares compounds with Lmaj promast. resazurin fluorescence, 48 h. inhibition, % at 1 µM. hit rate 13% among 1,100;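 active means inhibition above about 50% in both repeat tests, limit read from the data; inconclusive means one repeat under the set limit, the other over it; inactive means both repeats under the set limit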
Dynein inh conf – dynein cargo transport inhibition, confirmation; shares compounds with Dynein transport; 3617.4 GR-EGFP nuclear translocation imaging, dexamethasone-induced; calls only at 20 µM; hit rate 69% among 1,000; AID 463116;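 active means inhibition of receptor movement into the nucleus at or above a set limit in both runs, with normal cell brightness and cell count; inconclusive means limit reached in only one run, brightness and count normal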;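 further: dexamethasone at 1 µM final in well for 30 min; nuclear minus cytoplasmic GR-EGFP mean intensity difference in channel 2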
Active calls of the source: *; i = inactive; ? = inconclusive; . = no result given; + = active, no number. Compounds with a hit are over-represented: about 9.2% of the library has one in this group of screens.

SMILES | Dynein transport | PTEN del growth | HCT116 bCat-KO | Lmaj promast | Autophagy HCS | Dynein inh conf | others
CCn1c(CNC(=O)c2ccccc2F)nnc1SCC(=O)NC1CCCCC1C (stereo not drawn) | -0.015 | . | . | -6 | i | .
O=C(O)CC1CCC(=C(Cl)Cl)C1 (stereo not drawn) | -4.8* | 6 | 7 | 95* | i | i | L major 1uM=-8
CCCCS(=O)(=O)/C=C\C=C/S(=O)(=O)CCCC | -3.8 | 2.0* | 1.7* | 101* | i | + | L major 1uM=94*
N#Cc1nccnc1S(=O)(=O)c1cccs1 | -5.6* | . | . | . | . | +
OC(CNCCc1ccc(C(F)(F)F)cc1)COc1ccc2ccccc2c1 (stereo not drawn) | -4.8* | 23 | 9 | 99* | i | i
COc1ccc2ccccc2c1C(=O)/C=C\c1ccoc1 | -0.71 | 63 | 62 | 30 | i | .
C=CCN=C1CC(C)(C)C(C(=O)OC)C(O)=C1C(=O)CCC (stereo not drawn) | 1.1 | . | . | 13 | i | .
COc1ccc(N2C(=O)CC(Sc3nc(C)cc(C)c3C#N)C2=O)cc1 (stereo not drawn) | 0.59 | 85 | 84 | 11 | i | .
CCOc1ccc(NC(=O)c2cn(-c3ccc(OCC)cc3)c(=O)c3cc(OC)c(OC)cc23)cc1 | 0.28 | 95 | 101 | 89* | i | . | L major 1uM=-9
Cn1c(SC2=CS(=O)(=O)c3ccccc32)nc2ccccc21 | -1.3 | 1.4* | 2.5* | 99* | i | . | L major 1uM=15
C=CCn1c(=O)/c(=C2/Sc3cc(OC)ccc3N2C)s/c1=C1\C(=O)N(CC)C(=S)N1C | -0.74 | . | . | -3 | i | .
O=c1c2c(nc3nc(NCc4cccc(Cl)c4)[nH]n13)CCC2 | 2.3 | . | . | -5 | i | .
COc1cc(NC(=O)c2ccccc2Cl)ccc1NC(=O)c1cccs1 | 1.5 | . | . | -12 | i | .
COC(CN(C(=O)CCl)C(C(=O)NC1CCCCC1)c1ccc(Cl)cc1)OC (stereo not drawn) | -4.1* | 68 | 67 | 81* | i | +
N#Cc1c(NC(=O)c2ccccc2Cl)n(Cc2ccccc2)c2nc3ccccc3nc12 | -0.63 | 53 | 57 | -6 | i | .
OCC1(Cc2ccccc2)CCN(Cc2cnc(-c3ccc(Cl)cc3)nc2)CC1 | -0.72 | . | . | -4 | i | .
COc1ccccc1CNC(=O)CN(Cc1ccc(Cl)cc1)S(C)(=O)=O | -0.28 | . | . | 7 | i | .
CCOc1c(Nc2ccccc2O)c(=O)c1=O | -0.16 | . | . | . | . | .
Cc1cc(C)nc(N/N=C/c2cc(Br)ccc2O)n1 | -0.14 | . | . | . | . | .
O=C(NC1CCCC1)C(c1ccc(F)cc1)N(Cc1ccc(Cl)cc1)C(=O)CCl (stereo not drawn) | -3.7* | 91 | 80 | 99* | + | + | L major 1uM=51*
COc1ccc2[nH]c(C)c(CCN(Cc3cccs3)C(=S)Nc3ccc(F)cc3)c2c1 | -0.096 | 63 | 62 | 40 | i | .
Cc1cc(C(=O)CCl)c(C)n1Cc1ccco1 | -6* | . | . | 100* | i | + | L major 1uM=93*
CCNc1ccc(C2(O)C(=O)c3ccccc3C2=O)cc1 | 1.3 | 108 | 95 | -1 | i | .
CCOC(=O)c1cnc(-n2nc(C)cc2C)nc1Nc1ccc(N(C)C)cc1 | -0.69 | 10 | 10 | 91* | i | . | L major 1uM=10
CCOC(=O)c1cn(-c2c(Cl)cccc2Cl)c2cc(Cl)c([N+](=O)[O-])cc2c1=O | -4.4* | 32 | 27 | 35 | i | +
SMILES | Dynein transport | PTEN del growth | HCT116 bCat-KO | Lmaj promast | Autophagy HCS | Dynein inh conf | others
CCN=C1S/C(=C\c2ccc(N3CCOCC3)cc2C)C(=O)N1CC | 0.13 | 56 | 63 | 69* | i | . | L major 1uM=-17
OC(COCC1COc2ccccc2O1)CN1CCc2ccccc2C1 (stereo not drawn) | 0.21 | 75 | 87 | 99* | i | . | L major 1uM=2
CC(=O)Nc1cccc(C(=O)/C=C/c2cccs2)c1 | -3.7* | 1.6* | 1.5* | 93* | i | + | L major 1uM=-8
COc1ccc(C(=O)/C=C/c2cn(CN3CCN(C)CC3)c3ccccc23)cc1 | -1.3 | 33 | 14 | 93* | i | . | L major 1uM=-5
Cc1ccc(-c2nnc(Sc3nc4ccccc4o3)c3ccccc23)cc1 | -4.1* | 25 | 34 | 76* | i | + | L major 1uM=9
CS(=O)(=O)Nc1ccc(C(=O)NCCSC2CCCCC2)cc1 | -0.095 | . | 86 | -3 | i | .
O=C(C1=C[C@@H](c2csc3ccccc23)C[C@@H](OCc2ccc(CO)cc2)O1)N1CCOCC1 | -1.3 | . | . | 15 | i | .
Cc1ccccc1/C=N/NC(=O)Cn1cnc([N+](=O)[O-])n1 | -0.16 | 105 | 106 | 24 | i | .
COCCn1nnnc1C(c1cc2cc(C)ccc2[nH]c1=O)N1CCCCCC1 (stereo not drawn) | 0.21 | 106 | 95 | -7 | i | .
COC(=O)C1(C(C[N+](=O)[O-])c2ccc(C)cc2)C(=O)NCC1c1ccco1 (stereo not drawn) | -0.62 | . | . | . | . | .
Nc1nnc(CSCc2ccc(Cl)cc2)s1 | -0.75 | 88 | 92 | -4 | i | .
CCN(CC)CC(=O)Nc1ccc(-c2nc3cc(NC(=O)CN(CC)CC)ccc3o2)cc1 | 0.63 | 7 | 8 | 86* | i | .
COc1ccc(NC(=O)COC(=O)c2c3c(nc4ccccc24)CCCC3)cc1Cl | 0.94 | 13 | 11 | 23 | i | .
CCN(CC)S(=O)(=O)c1ccc(N=Nc2c(N)[nH]c(=O)[nH]c2=O)cc1 | -0.41 | . | . | . | . | .
O=C(N/C=N/OCc1cccc(C(F)(F)F)c1)N1OC[C@@H]2COc3ccc4ccccc4c3[C@@H]21 | -0.22 | 68 | 65 | 92* | i | . | L major 1uM=-3
Cc1[nH]n(-c2ncc(-c3ccc(Cl)cc3)s2)c(=O)c1C(c1ccc(Cl)cc1)C(C#N)C#N (stereo not drawn) | -3.6* | 91 | 87 | 99* | i | +
O=c1c(Cl)nc2cc(Cl)ccc2n1CCNc1ncc(C(F)(F)F)cc1Cl | -4.5* | 1.2* | 1.4* | 101* | + | i | L major 1uM=101*
Cc1ccc(C(=O)N/C(=C\c2ccc(-c3ccc(Cl)cc3)o2)C(=O)NCCCN(C)C)cc1 | -4.3* | . | . | 101* | i | i
CCOC(=O)C(=Cc1cc(=O)c(OC)co1)C(=O)OCC | -4* | 1.4* | 1.9* | 100* | i | + | L major 1uM=101*
CCC(C)(C)c1ccc(OCCCC[n+]2cccc(C)c2)c(C(C)(C)CC)c1 | -4.8* | . | . | 100* | i | i
CCC(=O)N1CCN(c2ccc(NC(=O)c3ccc([N+](=O)[O-])o3)cc2Cl)CC1 | -5* | . | . | 101* | i | +
OC(COc1ccccc1)CN1CCCCCC1 (stereo not drawn) | 0.051 | . | . | -1 | i | .
CCOC(=O)c1[nH]c(C)c(/C(O)=C2\C(=O)C(=O)N(CCCN(C)C)C2c2cccnc2)c1C (stereo not drawn) | 0.78 | 96 | 90 | -3 | i | .
COc1ccc(NC(=O)C(Cl)=C(Cl)Cl)cn1 | -4.5* | . | . | 5 | i | +
Cc1ccc2nc(-c3ccncc3)c(NC3CCCC3)n2c1 | 1.3 | . | . | 31 | i | .
O=C(NC(=S)Nc1nc2c(s1)CSc1ccccc1-2)c1ccccc1 | -3.5* | 84 | 75 | 38 | i | i
Cc1nc(SCC(=O)Nc2ccc(Cl)cc2[N+](=O)[O-])nc(C)c1C | -0.63 | 90 | 92 | 7 | i | .

Screening results deposited in PubChem BioAssay by several laboratories.
